From ChEMBL document CHEMBL3232808, “Synthesis, biological evaluation, and structure-activity relationships of potent noncovalent and nonpeptidic cruzain inhibitors as anti-Trypanosoma cruzi agents” (J Med Chem, 2014)

Columns and labels:
[1] = target: Cruzipain (Trypanosoma cruzi) (UniProt P25779); assay: Inhibition of Trypanosoma cruzi cruzaine expressed in Escherichia coli SG13009 using Z-FR-AMC as substrate at 100 uM after 5 mins
Trypanosoma cruzi [2] = assay: Antitrypanosomal activity against amastigote stage of lacZ expressing Trypanosoma cruzi Tulahuen after 72 hrs; format: functional, organism-based
In short: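 Human fibroblasts seeded 2×10^3/well in RPMI 1640 without phenol red, overnight; β-galactosidase-expressing trypomastigotes added 1.0×10^4/well. After 24 h, compounds (DMSO stocks diluted in medium) added in serial dilutions 300 to 0.4 μM, triplicate; 72 h incubation. CPRG with Nonidet P-40 (0.1% final) added, absorbance 570 nm; IC50 from curve fitting; benznidazole positive, untreated negative controls; ≥3 experiments.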

Mus musculus [3] = assay: Acute toxicity in BALB/c mouse assessed as mortality incidence at 20, 30, 50 and 50 mg/kg, ip administered at 0, 2, 4, 6 hrs respectively and measured after 48 hrs post last dose; format: organism-based; set-up: dose 50 mg/kg, route intraperitoneal; conditions: in vivo
In short: (§1)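 One female BALB/c mouse (18–20 g) per compound. Stock diluted to 5 mg/mL in sterile distilled water, given ip as cumulative doses over 6 h (20, 30, 50, 50 mg/kg at 0, 2, 4, 6 h; total 150 mg/kg). Mice observed 48 h for acute toxicity signs (chill, thirst) or death, then euthanized.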

Cruzipain [4] = target: T1, Cruzipain (Trypanosoma cruzi, UniProt P25779); assay: Inhibition of Trypanosoma cruzi cruzaine expressed in Escherichia coli SG13009 using Z-FR-AMC as substrate after 5 mins
T1 sequence (P25779 whole entry): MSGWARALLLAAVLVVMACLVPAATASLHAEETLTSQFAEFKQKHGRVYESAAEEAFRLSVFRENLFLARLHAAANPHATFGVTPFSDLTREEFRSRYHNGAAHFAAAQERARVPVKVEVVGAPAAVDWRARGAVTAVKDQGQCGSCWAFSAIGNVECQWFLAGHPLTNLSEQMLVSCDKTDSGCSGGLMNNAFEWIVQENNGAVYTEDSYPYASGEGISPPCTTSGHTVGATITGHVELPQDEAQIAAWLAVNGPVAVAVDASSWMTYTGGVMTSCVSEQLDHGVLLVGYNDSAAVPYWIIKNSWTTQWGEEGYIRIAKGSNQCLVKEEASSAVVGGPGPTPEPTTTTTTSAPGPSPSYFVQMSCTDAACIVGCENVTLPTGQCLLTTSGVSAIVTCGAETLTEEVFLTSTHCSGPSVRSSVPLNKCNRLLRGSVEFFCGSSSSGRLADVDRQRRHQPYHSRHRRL

Mus musculus [5] = assay: Acute toxicity in BALB/c mouse at 20, 30, 50 and 50 mg/kg, ip administered at 0, 2, 4, 6 hrs respectively and measured after last dose; format: organism-based; set-up: dose 50 mg/kg, route intraperitoneal; conditions: in vivo; in short: as §1
Mus musculus [6] = assay: Acute toxicity in BALB/c mouse at 20, 30, 50 and 50 mg/kg, ip administered at 0, 2, 4, 6 hrs respectively and measured after 24 hrs post last dose; format: organism-based; set-up: dose 50 mg/kg, route intraperitoneal; conditions: in vivo
Trypanosoma cruzi [7] = assay: Ratio of benznidazole IC50 to compound IC50 for amastigote stage of lacZ expressing Trypanosoma cruzi Tulahuen; format: functional
In short: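 Human fibroblasts (2×10^3/well) were seeded overnight in phenol-red-free RPMI 1640, then infected with β-galactosidase-expressing Tulahuen trypomastigotes (1.0×10^4/well). After 24 h, compounds (DMSO stocks) were added as serial dilutions from 300 to 0.4 μM, each in triplicate. After 72 h, CPRG with 0.1% Nonidet P-40 was added and A570 read. Benznidazole was run alongside as standard. IC50s are means of ≥3 experiments.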

Cruzipain [8] = target: T1, Cruzipain; assay: Competitive inhibition of Trypanosoma cruzi cruzaine expressed in Escherichia coli SG13009 using Z-FR-AMC as substrate by Lineweaver-Burk plot analysis
In short: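 Mechanism study: eight Z-FR-AMC concentrations crossed with four inhibitor concentrations, each in triplicate, with 1.5 nM cruzain in 0.1 M sodium acetate pH 5.5, 5 mM DTT, 0.01% Triton X-100; 5 min initial rates; kinetic parameters obtained with an enzyme kinetics module.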

Cruzipain (Trypanosoma cruzi), sequence (P25779 123-467 limits assumed): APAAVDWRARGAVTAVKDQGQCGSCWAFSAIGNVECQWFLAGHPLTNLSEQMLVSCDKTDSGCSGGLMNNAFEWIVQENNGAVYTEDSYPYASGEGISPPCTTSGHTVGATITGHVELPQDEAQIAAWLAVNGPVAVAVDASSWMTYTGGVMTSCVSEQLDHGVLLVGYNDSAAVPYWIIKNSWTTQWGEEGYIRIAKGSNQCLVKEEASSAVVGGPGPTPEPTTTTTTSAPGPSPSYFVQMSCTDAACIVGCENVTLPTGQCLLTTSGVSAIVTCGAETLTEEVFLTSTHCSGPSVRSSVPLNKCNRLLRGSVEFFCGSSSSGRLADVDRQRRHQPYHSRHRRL

Cc1ccccc1OCC(=O)NCCN1CCCCC1
inhibition [1]: 3%

O=C(COc1cccc(Br)c1)NCCc1nc2ccccc2[nH]1
IC50 (Trypanosoma cruzi [2]): > 100 µM | Activity (Mus musculus [3]): Non-toxic | IC50 (Cruzipain [4]): 0.8 µM | Activity (Mus musculus [5]): Toxic | inhibition [1]: 96% | Activity (Mus musculus [6]): Non-toxic

Cc1ccccc1OCC(=O)NCCC(=O)NCc1ccccc1
inhibition [1]: 8%

O=C(COc1cccc2ccccc12)NCCc1nc2ccccc2[nH]1
IC50 (Trypanosoma cruzi [2]): > 100 µM | IC50 (Cruzipain [4]): 5.2 µM | inhibition [1]: 84%

O=C(CCc1ccccc1Br)NCCc1nc2ccccc2[nH]1
IC50 (Trypanosoma cruzi [2]): 34.6 µM | IC50 (Cruzipain [4]): 77.5 µM | inhibition [1]: 51%

O=C(COc1ccccc1Br)NCCc1nc2ccccc2[nH]1
IC50 (Trypanosoma cruzi [2]): 1.6 µM | IC50 (Cruzipain [4]): 0.8 µM | Ratio IC50 (Trypanosoma cruzi [7]): 3 | inhibition [1]: 89%

O=C(COc1ccc2ccccc2c1)NCCc1cnc[nH]1
inhibition [1]: 7%

O=C(COc1ccc2ccccc2c1)NCCC(=O)Nc1ccccc1O
inhibition [1]: 14%

Cc1ccccc1OCC(=O)NCCC(=O)Nc1ccccc1O
inhibition [1]: 2%

C=CCCn1c(CCNC(=O)COc2ccccc2Cl)nc2ccccc21
IC50 (Trypanosoma cruzi [2]): 11.1 µM | IC50 (Cruzipain [4]): 23.9 µM | inhibition [1]: 89%

N#Cc1ccccc1OCC(=O)NCCc1nc2ccccc2[nH]1
IC50 (Trypanosoma cruzi [2]): 6.5 µM | Activity (Mus musculus [3]): Non-toxic | IC50 (Cruzipain [4]): 65.1 µM | Activity (Mus musculus [5]): Toxic | inhibition [1]: 81% | Activity (Mus musculus [6]): Non-toxic

O=C(COc1ccccc1I)NCCc1nc2ccccc2[nH]1
IC50 (Trypanosoma cruzi [2]): > 100 µM | Activity (Mus musculus [3]): Toxic | IC50 (Cruzipain [4]): 1.6 µM | Activity (Mus musculus [5]): Toxic | inhibition [1]: 96% | Activity (Mus musculus [6]): Non-toxic

O=C(COc1ccc2ccccc2c1Br)NCCc1nc2ccccc2[nH]1
IC50 (Trypanosoma cruzi [2]): 16.2 µM | Ki (Cruzipain [8]): 82 nM | IC50 (Cruzipain [4]): 0.21 µM | inhibition [1]: 92%

O=C(CCc1ccccc1Br)NCCN1CCCCC1
inhibition [1]: 7%

O=C(COc1ccc2ccccc2c1)NCCc1nc2ccccc2[nH]1
IC50 (Trypanosoma cruzi [2]): 46.1 µM | IC50 (Cruzipain [4]): 3 µM | inhibition [1]: 90%

CC(=O)n1c(CCNC(=O)COc2ccccc2[N+](=O)[O-])nc2ccccc21
inhibition [1]: 47%

O=C(COc1ccc(Br)cc1)NCCc1nc2ccccc2[nH]1
IC50 (Trypanosoma cruzi [2]): 6.7 µM | Activity (Mus musculus [3]): Non-toxic | IC50 (Cruzipain [4]): 2.7 µM | Activity (Mus musculus [5]): Toxic | inhibition [1]: 96% | Activity (Mus musculus [6]): Non-toxic

Nc1ccccc1OCC(=O)NCCc1nc2ccccc2[nH]1
inhibition [1]: 43%

O=C(COc1ccccc1)NCCc1nc2ccccc2[nH]1
inhibition [1]: 88%

CC(=O)Nc1ccccc1OCC(=O)NCCc1nc2ccccc2[nH]1
inhibition [1]: 25%

O=C(COc1ccc2ccccc2c1CO)NCCc1nc2ccccc2[nH]1
IC50 (Cruzipain [4]): 12.7 µM | inhibition [1]: 80%

Cc1ccccc1OCC(=O)NCCc1nc2ccccc2o1
IC50 (Trypanosoma cruzi [2]): 2.9 µM | inhibition [1]: 33%

O=C(COc1ccccc1[N+](=O)[O-])NCCc1nc2ccccc2[nH]1
IC50 (Trypanosoma cruzi [2]): 7.9 µM | IC50 (Cruzipain [4]): 13.2 µM | inhibition [1]: 93%

Cc1ccccc1OCC(=O)NCCC(=O)Nc1ccccc1
inhibition [1]: 4%

Cc1ccccc1OCC(=O)NCCC(=O)O
inhibition [1]: 8%

O=C(COc1ccc2ccccc2c1Br)NCCc1nc2cc(Cl)ccc2[nH]1
IC50 (Cruzipain [4]): 0.6 µM | inhibition [1]: 90%

CC(=O)n1c(CCNC(=O)COc2ccc(Br)cc2)nc2ccccc21
IC50 (Trypanosoma cruzi [2]): 5.3 µM | IC50 (Cruzipain [4]): 9.9 µM | inhibition [1]: 84%

O=C(COc1ccccc1Br)NCCN1CCCCC1
inhibition [1]: 1%

Cc1cc(C)c(C#N)c(SCCNC(=O)COc2ccccc2C)n1
inhibition [1]: 13%

O=C(CSc1ccccc1)NCCc1nc2ccccc2[nH]1
IC50 (Trypanosoma cruzi [2]): > 100 µM | Activity (Mus musculus [3]): Non-toxic | IC50 (Cruzipain [4]): 38.4 µM | Activity (Mus musculus [5]): Toxic | inhibition [1]: 66% | Activity (Mus musculus [6]): Non-toxic

O=C(COc1ccc2ccccc2c1Br)NCCc1c[nH]c2ccccc12
inhibition [1]: 2%

O=C(CCOc1ccccc1)NCCc1nc2ccccc2[nH]1
inhibition [1]: 25%

O=C(Cn1ccnc1[N+](=O)[O-])NCc1ccccc1 [BENZNIDAZOLE]
IC50 (Trypanosoma cruzi [2]): 4.8 µM

O=C(COc1ccccc1F)NCCc1nc2ccccc2[nH]1
IC50 (Trypanosoma cruzi [2]): > 100 µM | Activity (Mus musculus [3]): Non-toxic | IC50 (Cruzipain [4]): 5.3 µM | Activity (Mus musculus [5]): Toxic | inhibition [1]: 92% | Activity (Mus musculus [6]): Non-toxic

O=C(COc1ccccc1Cl)NCCc1nc2ccccc2[nH]1
IC50 (Trypanosoma cruzi [2]): > 100 µM | IC50 (Cruzipain [4]): 3 µM | inhibition [1]: 92%

Cc1ccccc1OCC(=O)NCCc1c[nH]c2ccccc12
inhibition [1]: 5%

O=C(COc1ccc2ccccc2c1)NCCc1nc2ccccc2o1
inhibition [1]: 22%

Cc1ccccc1OCCNCCc1nc2ccccc2[nH]1
inhibition [1]: 8%

Cc1ccccc1OCC(=O)NCCc1nc2ccccc2[nH]1
IC50 (Trypanosoma cruzi [2]): 2.8 µM | Activity (Mus musculus [3]): Non-toxic | IC50 (Cruzipain [4]): 4.1 µM | Activity (Mus musculus [5]): Toxic | inhibition [1]: 88% | Activity (Mus musculus [6]): Non-toxic

Cc1ccc2[nH]c(CCNC(=O)COc3ccc4ccccc4c3Br)nc2c1
IC50 (Cruzipain [4]): 0.62 µM | inhibition [1]: 97%

Nc1ccccc1NC(=O)CCNC(=O)COc1ccccc1[N+](=O)[O-]
inhibition [1]: 4%

O=C(COc1ccccc1Cl)NCCc1cnc[nH]1
inhibition [1]: 14%

O=Cc1c(OCC(=O)NCCc2nc3ccccc3[nH]2)ccc2ccccc12
IC50 (Cruzipain [4]): 13.5 µM | inhibition [1]: 80%

COc1ccc2[nH]c(CCNC(=O)COc3ccc4ccccc4c3Br)nc2c1
IC50 (Cruzipain [4]): 0.54 µM | inhibition [1]: 93%

O=C(COc1ccc2ccccc2c1O)NCCc1nc2ccccc2[nH]1
IC50 (Cruzipain [4]): 8.2 µM | inhibition [1]: 51%
